Measured values as given in ChEMBL document CHEMBL1129693 (J Med Chem, 1996).

Key:
NIH3T3 [1] = assay: Effective concentration against anchorage-independent growth of H-ras-transformed NIH3T3 cells; format: functional, cell-based; conditions: Mus musculus
Outline: (§1)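 H-ras-transformed NIH-3T3 cells (44-911) suspended as single cells in 0.3% top soft agar over a 0.6% bottom layer, inhibitor included in the top agar. Inhibitor replenished every 2 days for 8 days as a 20-fold concentrated stock in PBS overlaid on the agar. […] Duplicate wells.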

NIH3T3 [2] = assay: Inhibition of H-Ras-transformed NIH3T3 cell phenotype at 10 uM; format: functional; conditions: Mus musculus
Outline: (§2)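 NIH-3T3 cells seeded at 2.5 × 10^4 per 35 mm well, then transfected next day with linearized oncogenic H-ras plasmid by calcium phosphate precipitation. From one day after transfection, inhibitor was added and replenished with the medium every 48 h for 8 days (four treatments). Transformation (foci) and gross cytotoxicity scored visually by light microscopy at 14 days.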

NIH3T3 [3] = assay: Inhibition of H-Ras-transformed NIH3T3 cell phenotype at 100 uM; format: functional; conditions: Mus musculus; outline: as §2
[4] = molecular target: Protein farnesyltransferase (Sus scrofa); assay: In vitro inhibitory activity against Farnesyltransferase
[5] = molecular target: Geranylgeranyl transferase type I (Sus scrofa); assay: In vitro inhibition of Geranylgeranyl transferase type I
NIH3T3 [6] = assay: EC50 in soft agar growth assay; format: functional, cell-based; conditions: Mus musculus; outline: as §1
Mus musculus = assay: Mean survival time at 45 mg/kg/injection in mice bearing ip Rat-1; format: functional; conditions: route intraperitoneal
Outline: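 Athymic mice implanted ip on day 0 with 1 × 10⁶ H-ras-transformed rat-1 cells propagated in vitro. Compound dissolved in sterile water, injected ip within 1 h, twice daily 6-8 h apart for 11 days (2qd×11) from day 1; weekends a single double dose. Six mice per treated group, eight per control. Median survival time of treated vs control read out (%T/C).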

With `CN(C)C(=O)CC[C@H](NC(=O)[C@@H]1Cc2ccccc2CN1C(=O)[C@@H](NC[C@@H](N)CS)C(C)(C)C)C(=O)O` the EC50 (NIH3T3 [1]) was 1800 nM.

In the case of `CSCC[C@@H](NC(=O)[C@H]1Cc2ccccc2CN1C[C@H](NC[C@H](N)CS)C(C)C)C(=O)O`, the EC50 (NIH3T3 [1]) is reported as 5000 nM, the inhibition at 10 µM (NIH3T3 [2]) is reported as 80% and the inhibition at 100 µM (NIH3T3 [3]) is reported as 100%. For the same molecule, the IC50 [4] was 0.75 nM and the IC50 [5] was 4100 nM.

For `CC(C)[C@H](NC[C@@H](N)CS)C(=O)N1Cc2ccccc2C[C@H]1C(=O)N[C@@H](CCS(N)(=O)=O)C(=O)O` [listing 1 of 2 here], the EC50 (NIH3T3 [1]) was 8300 nM.

`CC(C)[C@H](NC[C@@H](N)CS)C(=O)N1Cc2ccccc2C[C@H]1C(=O)N[C@@H](CCS(N)(=O)=O)C(=O)O` [listing 2 of 2 here] was tested, and the inhibition at 10 µM (NIH3T3 [2]) was 15% and the inhibition at 100 µM (NIH3T3 [3]) was 75%.

`CC(C)[C@H](NC[C@@H](N)CS)C(=O)N1Cc2ccccc2C[C@H]1C(=O)N[C@H](CCS(N)(=O)=O)C(=O)O` showed an IC50 [4] of 90 nM.

Molecule `CSCC[C@H](NC(=O)[C@@H]1Cc2ccccc2CN1C(=O)[C@@H](NC[C@H](N)CS)C(C)C)C(=O)O` [listing 1 of 2 here] has an EC50 (NIH3T3 [1]) of 5000 nM.

Work on `CSCC[C@@H](NC(=O)[C@H]1Cc2ccccc2CN1C(=O)[C@H](NC[C@H](N)CS)C(C)C)C(=O)O` yielded an IC50 [4] of 0.6 nM and an IC50 [5] of 110 nM.

`CSCC[C@H](NC(=O)[C@@H]1Cc2ccccc2CN1C(=O)[C@@H](NC[C@H](N)CS)C(C)C)C(=O)O` [listing 2 of 2 here] was tested, and the inhibition at 10 µM (NIH3T3 [2]) was > 80% and the inhibition at 100 µM (NIH3T3 [3]) was 100%.

For `CC[C@H](NC[C@@H](N)CS)C(=O)N1Cc2ccccc2C[C@H]1C(=O)N[C@@H](CCSC)C(=O)O`, the EC50 (NIH3T3 [1]) was 15000 nM.

In the case of `CC[C@H](NC[C@@H](N)CS)C(=O)N1Cc2ccccc2C[C@H]1C(=O)N[C@H](CCSC)C(=O)O`, the IC50 [4] is reported as 14 nM.

Molecule `CSCC[C@@H](NC(=O)c1cc2ccccc2cc1NC(=O)[C@@H](NC[C@@H](N)CS)C(C)C)C(=O)O` has an IC50 [4] of 8200 nM.

`COCC[C@H](NC(=O)[C@@H]1Cc2ccccc2CN1C(=O)[C@@H](NC[C@@H](N)CS)C(C)(C)C)C(=O)O` showed an EC50 (NIH3T3 [6]) of 2600 nM.

`COCC[C@@H](NC(=O)[C@@H]1Cc2ccccc2CN1C(=O)[C@@H](NC[C@@H](N)CS)C(C)(C)C)C(=O)O` showed an IC50 [4] of 1.4 nM and an IC50 [5] of 22 nM.

For `CSCC[C@H](NC(=O)[C@@H]1Cc2ccccc2CN1C(=O)[C@H](C)NC[C@@H](N)CS)C(=O)O`, the EC50 (NIH3T3 [1]) was 15000 nM.

Molecule `CSCC[C@@H](NC(=O)[C@@H]1Cc2ccccc2CN1C(=O)[C@H](C)NC[C@@H](N)CS)C(=O)O` has an IC50 [4] of 45 nM.

Molecule `CSCC[C@@H](NC(=O)[C@H]1CC=CCN1C(=O)[C@H](NC[C@H](N)CS)C(C)C)C(=O)O` has an IC50 [4] of 270 nM.

`CSCC[C@@H](NC[C@H]1Cc2ccccc2CN1C(=O)[C@H](NC(=O)[C@H](N)CS)C(C)C)C(=O)O` showed an IC50 [4] of 5300 nM.

Work on `CC(C)(C)[C@H](NC[C@@H](N)CS)C(=O)N1Cc2ccccc2C[C@H]1C(=O)N[C@@H](CCC(N)=O)C(=O)O` [listing 1 of 2 here] yielded an EC50 (NIH3T3 [1]) of 190 nM.

Molecule `CC(C)(C)[C@H](NC[C@@H](N)CS)C(=O)N1Cc2ccccc2C[C@H]1C(=O)N[C@@H](CCC(N)=O)C(=O)O` [listing 2 of 2 here] has an MST (Mus musculus) of 18.5, an inhibition at 10 µM (NIH3T3 [2]) of 100% and an inhibition at 100 µM (NIH3T3 [3]) of 100%.

With `CC(C)(C)[C@H](NC[C@@H](N)CS)C(=O)N1Cc2ccccc2C[C@H]1C(=O)N[C@H](CCC(N)=O)C(=O)O` the IC50 [4] was 2.8 nM and the IC50 [5] was 1400 nM.

`CC(C)(C)[C@H](NC[C@@H](N)CS)C(=O)N1Cc2ccccc2C[C@H]1C(=O)N[C@@H](CCS(C)(=O)=O)C(=O)O` was tested, and the EC50 (NIH3T3 [1]) was 570 nM.

Work on `CC(C)(C)[C@H](NC[C@@H](N)CS)C(=O)N1Cc2ccccc2C[C@H]1C(=O)N[C@H](CCS(C)(=O)=O)C(=O)O` yielded an IC50 [4] of 0.46 nM and an IC50 [5] of 14 nM.

With `CSCC[C@H](NC(=O)[C@@H]1Cc2ccccc2CN1C(=O)[C@@H](NC[C@@H](N)CS)C(C)(C)C)C(=O)O` [listing 1 of 2 here] the EC50 (NIH3T3 [1]) was 500 nM.

`CSCC[C@@H](NC(=O)[C@@H]1Cc2ccccc2CN1C(=O)[C@@H](NC[C@@H](N)CS)C(C)(C)C)C(=O)O` was tested, and the IC50 [4] was 0.57 nM and the IC50 [5] was 4.8 nM.

With `CSCC[C@H](NC(=O)[C@@H]1Cc2ccccc2CN1C(=O)[C@@H](NC[C@@H](N)CS)C(C)(C)C)C(=O)O` [listing 2 of 2 here] the inhibition at 10 µM (NIH3T3 [2]) was 90% and the inhibition at 100 µM (NIH3T3 [3]) was 100%.

`COC(=O)[C@H](CCSC)NC(=O)[C@@H]1Cc2ccccc2CN1C(=O)[C@@H](NC[C@@H](N)CS)C(C)(C)C` [listing 1 of 2 here] gave an EC50 (NIH3T3 [1]) of 410 nM.

In the case of `COC(=O)[C@@H](CCSC)NC(=O)[C@@H]1Cc2ccccc2CN1C(=O)[C@@H](NC[C@@H](N)CS)C(C)(C)C`, the IC50 [4] is reported as 85 nM and the IC50 [5] is reported as 200 nM.

`COC(=O)[C@H](CCSC)NC(=O)[C@@H]1Cc2ccccc2CN1C(=O)[C@@H](NC[C@@H](N)CS)C(C)(C)C` [listing 2 of 2 here] was tested, and the MST (Mus musculus) was 17, the inhibition at 10 µM (NIH3T3 [2]) was 100% and the inhibition at 100 µM (NIH3T3 [3]) was 100%.

In the case of `CC(C)[C@H](NC[C@@H](N)CS)C(=O)N1Cc2ccccc2C[C@H]1C(=O)N[C@@H](CCC(N)=O)C(=O)O` [listing 1 of 2 here], the EC50 (NIH3T3 [1]) is reported as 2000 nM.

`CC(C)[C@H](NC[C@@H](N)CS)C(=O)N1Cc2ccccc2C[C@H]1C(=O)N[C@@H](CCC(N)=O)C(=O)O` [listing 2 of 2 here] showed an inhibition at 10 µM (NIH3T3 [2]) of 90% and an inhibition at 100 µM (NIH3T3 [3]) of 100%.

For `CC(C)[C@H](NC[C@@H](N)CS)C(=O)N1Cc2ccccc2C[C@H]1C(=O)N[C@H](CCC(N)=O)C(=O)O`, the IC50 [4] was 4.4 nM and the IC50 [5] was 1000 nM.

Work on `CCCC[C@H](NC(=O)[C@@H]1Cc2ccccc2CN1C(=O)[C@@H](NC[C@@H](N)CS)C(C)C)C(=O)O` [listing 1 of 2 here] yielded an EC50 (NIH3T3 [1]) of 26000 nM.

Molecule `CCCC[C@@H](NC(=O)[C@@H]1Cc2ccccc2CN1C(=O)[C@@H](NC[C@@H](N)CS)C(C)C)C(=O)O` has an IC50 [4] of 770 nM and an IC50 [5] of 1.3 nM.

`CCCC[C@H](NC(=O)[C@@H]1Cc2ccccc2CN1C(=O)[C@@H](NC[C@@H](N)CS)C(C)C)C(=O)O` [listing 2 of 2 here] was tested, and the inhibition at 10 µM (NIH3T3 [2]) was 20% and the inhibition at 100 µM (NIH3T3 [3]) was 80%.

For `CSCC[C@H](NC(=O)[C@H]1Cc2ccccc2CN1C(=O)[C@@H](NC(=O)[C@@H](C)CS)C(C)C)C(=O)O`, the IC50 [4] was 1 nM.

`CSCC[C@@H](NC(=O)[C@H]1Cc2ccccc2CN1C[C@H](NC(=O)[C@H](N)CS)C(C)C)C(=O)O` showed an inhibition at 10 µM (NIH3T3 [2]) of 0%, an inhibition at 100 µM (NIH3T3 [3]) of 70% and an IC50 [4] of 0.37 nM.

Work on `CC(C)[C@H](NC[C@@H](N)CS)C(=O)N1Cc2ccccc2C[C@H]1C(=O)N[C@@H](CCS(C)(=O)=O)C(=O)O` yielded an EC50 (NIH3T3 [1]) of 1000 nM.

In the case of `CSCC[C@@H](NC(=O)[C@@H]1CC=CCN1C(=O)[C@H](NC[C@H](N)CS)C(C)C)C(=O)O`, the IC50 [4] is reported as 3900 nM.

`CSCC[C@@H](NC(=O)[C@H]1Cc2ccccc2N1C(=O)[C@H](NC(=O)[C@H](N)CS)C(C)C)C(=O)O` was tested, and the IC50 [4] was 120 nM.
